Compound activity as filed in PubChem.
Xi reactivation – activators of inactive X chromosome reactivation, primary screen, imaging, XiGFP fibroblasts, GFP high-content imaging, set 2; AID 743238, 2013; 360,000 compounds, 0.055% hits; XiGFP mouse fibroblasts, % GFP-positive cells imaging, 3 d; cells co-treated with 5-aza-dC sensitizer; scaled so ellipticine positive control = 100%; activation, % at 7.58 µM;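 active = mean normalized replicate activation at least 10% and every replicate at or above 10%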;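 also: 0% = median of on-plate neutral control wells and 100% = ellipticine 6 µM median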
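Schedule: 3 d treatment, 15 min room-temperature fixation; system: 68-5-11 XiGFP fibroblast line; buffer or medium: DMEM plus 5-aza-dC sensitizer; control set: ellipticine 6 µM positive control; compound: one concentration, pinned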
PvdQ acylase – P. aeruginosa PvdQ acylase inhibitors, primary screen, biochemical, fluorescence, plate reader and imaging, single point. PvdQ acylase [Pseudomonas aeruginosa LESB58]. purified PvdQ acylase. inhibition, % at 10 µM. 340,000 compounds, 0.063% hits. AID 488965, 2010; in the data active = inhibition above about 30%, passing the limit was not always enough;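 also: 0% = vehicle neutral wells and 100% = reference inhibitor wells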
ERAP1 inh – human ERAP1 aminopeptidase inhibitors, primary screen, biochemical, single point, plate reader; recombinant ERAP1, Leu-AMC fluorescence, 60 min; AID 652197, 2013; 340,000 compounds, 0.15% hits; inhibition, % at 10.7 µM;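 active = mean replicate inhibition of at least 30%, or all replicates individually reaching that 30% level; inactive = mean below 30% and not every replicate reaching it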;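 also: 0% = neutral control wells and 100% = L-leucinethiol positive control wells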
Target sequence (Q9NZ08 whole entry, looked up): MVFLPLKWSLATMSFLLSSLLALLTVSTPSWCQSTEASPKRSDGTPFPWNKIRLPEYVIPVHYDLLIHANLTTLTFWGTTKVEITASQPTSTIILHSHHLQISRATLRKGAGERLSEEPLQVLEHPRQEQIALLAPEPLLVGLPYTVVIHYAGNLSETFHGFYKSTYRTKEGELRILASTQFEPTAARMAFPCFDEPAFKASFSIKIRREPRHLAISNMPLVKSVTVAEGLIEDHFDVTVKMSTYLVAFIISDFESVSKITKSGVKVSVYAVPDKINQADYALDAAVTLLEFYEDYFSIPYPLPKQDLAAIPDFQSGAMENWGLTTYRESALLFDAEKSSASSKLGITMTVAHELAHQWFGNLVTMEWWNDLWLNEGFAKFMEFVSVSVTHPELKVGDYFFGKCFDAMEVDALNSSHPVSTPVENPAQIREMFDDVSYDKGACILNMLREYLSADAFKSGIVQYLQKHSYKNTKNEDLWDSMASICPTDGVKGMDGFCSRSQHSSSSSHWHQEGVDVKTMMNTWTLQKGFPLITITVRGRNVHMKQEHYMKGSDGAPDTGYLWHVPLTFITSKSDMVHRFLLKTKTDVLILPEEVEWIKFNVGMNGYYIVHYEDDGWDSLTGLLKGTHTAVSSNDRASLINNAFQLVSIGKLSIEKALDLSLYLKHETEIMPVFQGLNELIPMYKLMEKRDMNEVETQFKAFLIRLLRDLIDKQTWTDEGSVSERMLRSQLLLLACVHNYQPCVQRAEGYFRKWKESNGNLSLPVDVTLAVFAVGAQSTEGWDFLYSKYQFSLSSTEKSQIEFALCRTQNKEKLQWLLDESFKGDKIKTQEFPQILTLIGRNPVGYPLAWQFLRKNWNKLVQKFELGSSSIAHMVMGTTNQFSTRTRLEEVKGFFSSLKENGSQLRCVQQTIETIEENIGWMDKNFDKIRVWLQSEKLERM
CaV13 FRET inh – Disruptors of the CACNA1D IQ motif to Ca2+-dependent inactivation inhibitor domain association, primary screening, Förster resonance energy transfer in intact living …. 340,000 compounds, 0.098% hits. AID 743397. inhibition, % at 12.3 µM. HEK cells, CFP/YFP FRET ICDI-IQ, plate reader, 10 min; percent FRET-ratio fall versus neutral wells;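 active = mean replicate inhibition of at least 30% and at least 1% of replicates passing that level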;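 also: 0% = median of the neutral control wells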
Starred values were filed as active, the others as inactive; / = not tested or not shown; + = active, no number. A selection: hits, their analogues and other compounds. The true share with any hit is near 0.27%.

SMILES	Xi reactivation	PvdQ acylase	ERAP1 inh	CaV13 FRET inh
CCCCCCCCCCCCCCCC[n+]1ccccc1	0.1	-6.0	74.8*	-4.9
O=C(NCc1nnnn1-c1ccc(F)cc1)C(=O)c1c[nH]c2ccccc12	-0.1	/	3.4	-3.8
CC(=O)Nc1ccc2c(c1)CC(=O)N(C)C[C@H](C)[C@@H](CN(C)S(C)(=O)=O)O2	0.1	/	/	/
COc1ccc(NC(=O)C2CCC(CNS(=O)(=O)c3cccs3)CC2)cc1 (stereo not given)	0.0	8.5	0.8	31.3*
CCCCCCCCCCCCCCCC[n+]1ccc(C(N)=O)cc1	0.0	2.9	/	-3.6
Cc1cccc(NC(=O)CSc2cn[nH]n2)c1	0.0	-23.0	-2.1	-3.7
Cc1ccc(N2CC(c3nc4ccccc4n3C)CC2=O)cc1C (stereo not given)	0.2	-13.2	0.8	-3.0
O=C(c1ccccc1)c1ccccc1N1C(=O)C=CC1=O	-0.1	-16.9	/	-1.9
Cc1cccn2c(=O)c3cc(C#N)c(=O)n(-c4c(C)n(C)n(-c5ccccc5)c4=O)c3nc12	/	-2.5	/	-4.1
CCCC(=O)Oc1ccc2c(C)cc(=O)oc2c1	0.0	-1.8	-17.5	-5.4
COc1ccccc1C(C#N)c1cccc(Cl)n1 (stereo not given)	0.2	116.3*	-0.4	-3.8
CC(O)CN(CC(C)O)c1ccc2c(c1)Cc1cc([N+](=O)[O-])ccc1-2 (stereo not given)	29.2*	-7.9	-0.6	-47.2
COc1ccc(/C(C#N)=C/c2ccccn2)cc1	-0.1	53.3*	2.0	-3.9
O=C(NCc1cc(C(F)(F)F)ccc1Cl)c1cccc2c1C(=O)c1ccc(Cl)cc1S2(=O)=O	0.0	/	-0.1	35.6*
Cc1ccc(-c2csc3nc(-c4ccncc4)[nH]c(=O)c23)cc1	0.0	-13.4	0.5	0.0
COc1ccc(CCNC(=O)c2cc(S(=O)(=O)N3CCCCC3)c[nH]2)cc1OC	-0.4	-7.4	-0.2	43.2*
O=C(NC1CCCCC1)c1cc(Cl)ccc1[N+](=O)[O-]	0.0	61.6*	/	-6.4
c1ccc(-c2nnc(-c3ccco3)o2)cc1	/	-5.5	/	-0.8
CC(=O)N1CC2(C1)[C@H](c1ccccc1)[C@H](CO)N2C(=O)c1ccncc1	-0.1	/	/	/
COCC(=O)N1[C@@H]2Cn3c(ccc(/C=C/c4ccccc4)c3=O)[C@H]1[C@@H](C(=O)N1CCCCC1)[C@@H]2CO	0.0	/	-0.6	/
C[C@H]1CN(C)C(=O)Cc2cc(N)ccc2O[C@@H]1CN(C)C(=O)OC(C)(C)C	0.2	/	/	/
CC(C)(C)C1CCC(OC(=O)C[N+]2(C)CCCC2)CC1 (stereo not given)	-0.1	-15.8	40.9*	0.6
CC=Cc1ccc2n(c1=O)C[C@H]1[C@H](CO)[C@@H](C(=O)NCC)N(C(=O)c3cccnc3)[C@@H]21 (mixture of isomers)	0.0	/	-0.6	/
CC(=O)N1C[C@H]2CON(C)[C@H]2C[C@H]1c1cccc(N2CCOCC2)c1	-0.1	/	108.3*	-5.8
C[C@H]1CN(C)C(=O)Cc2ccccc2O[C@@H]1CN(C)C	0.1	/	/	/
SMILES	Xi reactivation	PvdQ acylase	ERAP1 inh	CaV13 FRET inh
COCCCn1c(=N)c(C(N)=S)cc2c(=O)n3cccc(C)c3nc21	0.3	-16.3	-11.1	13.9
CC1=CC(C)(C)[N+](C)=CN1c1ccccc1	0.2	8.6	51.2*	-4.9
CC/C(C)=N\Nc1nc(-c2cc3cc(OC)ccc3oc2=O)cs1	0.2	-3.7	-2.1	+
CCCC#Cc1ccc2c(c1)[C@H]1[C@H](CCN1C(=O)C1CCCCC1)[C@@H](CO)N2	0.1	/	/	/
O=S(=O)(NN1CCOCC1)c1cc(Cl)cc(Cl)c1O	0.0	-8.2	37.4*	-8.8
CC(=Nc1ccccc1)C1=C(O)CCCC1=O	0.1	-1.3	36.2*	-3.2
CCN(CC)c1ccc2cc(C(N)=O)c(=O)oc2c1	/	6.8	-4.3	32.9*
CC(C)[C@@H](C(=O)N[C@@H](CCc1ccc(O)cc1)C(=O)O)N(C)C(=O)[C@H](CO)NC(=O)[C@@H](O)[C@H](N)CCCCCCCCl	/	/	61.9*	/
Cc1ccc2oc(=O)cc(CN3CC(C)OC(C)C3)c2c1 (stereo not given)	0.2	-0.5	1.8	-15.8
COc1cccc2c1C(=O)c1c(O)c3c(c(O)c1C2=O)CC(O)(C(C)=O)CC3OC1CC(O)C(O)C(C)O1 (stereo not given)	0.0	9.2	31.8*	-6.8
Cc1cc(Cl)cc2c(N=Nc3ccccc3C(=O)O)c(O)[nH]c12	0.2	-6.0	1.9	-3.7
CC(=O)N1[C@H](CO)[C@@H](c2ccccc2)C12CN(C(=O)CN1CCOCC1)C2	0.1	/	/	/
COc1ccc(C=C2SC(=S)N(CCCC(=O)Nc3ccc(C(=O)O)c(O)c3)C2=O)cc1OC	0.0	/	35.3*	-11.4
O=S(=O)(O)c1cc(O)c2ccc(Nc3ccccc3)cc2c1	0.0	-5.3	40.2*	-6.2
COc1cc(/C=C(\C#N)C(=O)NCC2CCCO2)ccc1OCC(=O)O (stereo not given)	0.0	4.7	2.9	-5.3
CCCNC(=O)N1CC2(C1)CN(C(=O)COC)[C@H](CO)c1c2c2ccc(OC)cc2n1C	0.3	/	/	/
C[C@H]1CN([C@@H](C)CO)C(=O)c2cc(NC(=O)CCCCCC(=O)Nc3ccccc3N)ccc2O[C@H]1CN(C)C(=O)NC1CCCCC1	-0.5	/	/	/
O=C(N/N=C/c1ccc(Br)s1)c1ccccc1[N+](=O)[O-]	/	-0.1	/	-5.2
C[C@@H]1CN([C@@H](C)CO)C(=O)c2cc(NC(=O)c3ccncc3)ccc2O[C@@H](C)CCCCO[C@@H]1CN(C)S(=O)(=O)c1cccs1	0.2	/	0.3	/
Cc1ccc(Cl)c2c(N=Nc3ccccc3)c(O)[nH]c12	26.7*	6.2	-0.7	-291.2
CCC(=O)N1C[C@H](C)[C@H](OC)CN(C)C(=O)c2cc(NC(=O)Nc3ccc(Cl)cc3)ccc2OC[C@@H]1C	-0.1	/	0.1	/
CCCC#Cc1ccc([C@@H]2[C@H]3CN(C(=O)Cc4cccnc4)CC(=O)N3[C@H]2CO)cc1	0.4	/	-1.4	/
Cc1cc(C)cc(N2CC(c3nc4ccccc4n3C)CC2=O)c1 (stereo not given)	0.0	-9.2	102.6*	-1.5
Cc1cc(=O)oc2cc(OC(=O)c3cncc(Br)c3)ccc12	0.2	-3.5	-0.1	44.8*
c1ccc(-c2cn3nc(-c4ccccc4)c(-c4ccccc4)nc3n2)cc1	/	10.8	/	5.1
O=C(NCc1ccc(F)cc1)C1CCCN1C(=O)Nc1cccc(F)c1 (stereo not given)	0.1	4.7	-0.8	63.7*
CNC(=O)C1(c2ccccc2)CCCCC1	0.0	/	0.7	-5.7
CCOC(=O)N1CCN(c2ccc(Cl)cc2)CC1	0.3	43.9*	-3.8	-17.8
O=c1oc2ccccc2cc1-c1csc(NN=C2CCCC2)n1	0.0	-1.9	/	-5.3
